This note sets out measurements from ChEMBL document CHEMBL5625169, “Development of novel PEX5-PEX14 protein-protein interaction (PPI) inhibitors based on an oxopiperazine template” (Eur J Med Chem, 2023).

Some results are limits rather than exact numbers.

One data set concerns Trypanosoma brucei. The data set is described as follows: Antitrypanosomal activity against blood stream form of Trypanosoma brucei Lister 427 MITat 1.2 assessed as parasite growth inhibition incubated for 66 hrs by resazurin dye based assay. Type of data set: functional, organism-based. The conditions noted are these: Lister 427 MITat 1.2, 66 h. In outline:
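Bloodstream-form Lister 427 (MITat 1.2) parasites maintained in HMI-11 with 10% FBS at 37 °C, 5% CO2. Twofold serial dilutions, 10 per row, in quadruplicate. Final 2×10^3 parasites/mL, 66 h, then resazurin added and incubated to 72 h. Fluorescence read at ex 530/em 585 nm, background subtracted, untreated wells taken as 100% survival. EC50 from sigmoidal dose-response fit.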
(In general: The colour change of resazurin is a common sign of viable cells or microbes.)

Another data set deals with HepG2. The experiment in a line: Cytotoxicity against human HepG2 cells assessed as reduction in cell viability incubated for 66 hrs by resazurin staining based analysis. Type of data set: functional. The note with it: HepG2, 66 h. A digest of the protocol: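 HepG2 cells seeded at 5000 per well and grown overnight at 37 °C, 5% CO2. Compounds tested in triplicate at 100 to 3.125 µM (twofold dilutions); hygromycin B as cytotoxic control. After 66 h, resazurin added and plates incubated a further 6 h. Fluorescence background-subtracted and normalised to untreated cells; EC50 from sigmoidal dose-response fit.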

The nature of data set [1]: Inhibition of Trypanosoma brucei biotinylated PEX5 /N-terminal His-tagged PEX14 (19 to 84 residues) protein-protein interaction expressed in Escherichia coli BL21 assessed as inhibition constant by AlphaScreen assay. A digest of the protocol: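 TbPEX14 N-terminal domain (aa 19–84) expressed from pETM-11 in E. coli BL21, Ni-NTA then gel filtration in PBS. AlphaScreen competition with serial inhibitor dilution, other components held constant, quadruplicate. Ki = EC50/(1+[LT]/KdL*T), apparent Kd measured for each condition.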
(In Alpha technology, singlet oxygen from a donor bead excites a nearby acceptor bead.)

Data set [2] is described as follows: Selectivity index, ratio of EC50 for cytotoxicity against human HepG2 cells assessed as reduction in cell viability to EC50 for antitrypanosomal activity against blood stream form of Trypanosoma brucei Lister 427 MITat 1.2 assessed as parasite growth inhibition. The note with it: read-out: Ratio EC50. Type of data set: toxicity, cell-based. In outline: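 Ratio of HepG2 EC50 (µM) to T. b. brucei EC50. Parasites: bloodstream form, 2×10^3/mL, 66 h plus resazurin to 72 h, quadruplicate.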

The target of data set [3] is Tumour suppressor p53/oncoprotein Mdm2 (Homo sapiens, UniProt P04637+Q00987). The experiment in a line: Binding affinity to MDM2-p53 (unknown origin) protein protein interaction assessed as dissociation constant by fluorescence polarization assay. In general terms: Fluorescence polarisation rises when a labelled molecule tumbles more slowly, as on binding a larger partner.
Tumour suppressor p53/oncoprotein Mdm2, sequence (P04637 whole entry): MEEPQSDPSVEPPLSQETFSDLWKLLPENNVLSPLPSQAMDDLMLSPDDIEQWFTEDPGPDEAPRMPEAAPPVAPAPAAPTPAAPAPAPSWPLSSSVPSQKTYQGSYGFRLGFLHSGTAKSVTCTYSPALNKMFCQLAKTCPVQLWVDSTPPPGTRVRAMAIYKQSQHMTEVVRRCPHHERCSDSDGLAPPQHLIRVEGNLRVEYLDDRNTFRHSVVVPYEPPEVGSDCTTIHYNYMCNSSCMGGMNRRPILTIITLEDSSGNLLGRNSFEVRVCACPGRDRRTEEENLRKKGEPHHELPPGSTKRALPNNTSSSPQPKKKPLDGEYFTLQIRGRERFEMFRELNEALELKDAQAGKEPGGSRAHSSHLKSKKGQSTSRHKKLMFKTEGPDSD
Tumour suppressor p53/oncoprotein Mdm2, sequence (Q00987 whole entry): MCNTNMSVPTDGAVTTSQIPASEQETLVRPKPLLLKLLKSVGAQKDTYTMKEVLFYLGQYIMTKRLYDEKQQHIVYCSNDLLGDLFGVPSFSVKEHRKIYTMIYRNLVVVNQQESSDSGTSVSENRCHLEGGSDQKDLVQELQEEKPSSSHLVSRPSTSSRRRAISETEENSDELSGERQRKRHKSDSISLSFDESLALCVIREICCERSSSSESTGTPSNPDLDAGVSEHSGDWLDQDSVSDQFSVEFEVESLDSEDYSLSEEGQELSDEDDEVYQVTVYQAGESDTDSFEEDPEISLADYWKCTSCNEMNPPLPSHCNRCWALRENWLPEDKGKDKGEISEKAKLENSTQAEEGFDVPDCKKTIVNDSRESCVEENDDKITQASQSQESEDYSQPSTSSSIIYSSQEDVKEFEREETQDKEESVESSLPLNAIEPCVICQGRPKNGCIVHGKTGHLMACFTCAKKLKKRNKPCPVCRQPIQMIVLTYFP

Data set [4] addresses CREB-binding protein/Histone acetyltransferase p300 (Homo sapiens, UniProt Q09472+Q92793). The experiment in a line: Binding affinity to p300-CBP (unknown origin) protein protein interaction assessed as dissociation constant by tryptophan fluorescence assay.

A word on the EC50: it is the midpoint of the concentration-response curve. Usually Ki stands for a measure of affinity in units of concentration, obtained from inhibition or displacement. `COC(=O)[C@H](Cc1c[nH]c2ccccc12)N1CCN(C(C)=O)[C@@H](Cc2c[nH]c3ccccc23)C1=O`: the EC50 in the data set with Trypanosoma brucei and in the data set on HepG2 was above 100 µM throughout. Besides, the Ki in data set [1] was 542 µM.

For the compound `COC(=O)[C@H](Cc1c[nH]c2ccccc12)N1CCN[C@@H](Cc2c[nH]c3ccccc23)C1=O`, the values for the EC50 with Trypanosoma brucei and with HepG2 were 30 µM and above 100 µM, respectively. Besides, the selectivity ratio in data set [2] was above 3.4. The Ki in data set [1] is 133 µM.

As for `NC(=O)[C@H](Cc1c[nH]c2ccccc12)N1CCN[C@@H](Cc2c[nH]c3ccccc23)C1=O`, the EC50 in the data set on Trypanosoma brucei and in the data set on HepG2 was above 100 µM throughout. Also, the Ki in data set [1] is 288 µM.

For the compound `COC(=O)[C@H](Cc1ccccc1)N1CC(=O)N[C@@H](Cc2c[nH]c3ccccc23)C1=O`, the EC50 in the data set with Trypanosoma brucei was 29 µM; in the data set with HepG2, 24 µM. The selectivity ratio in data set [2] was below 1. Further, the Ki in data set [1] is above 1000 µM.

On to `O=C1CN(C(=O)Cc2c[nH]c3ccccc23)C[C@H](Cc2c[nH]c3ccccc23)N1`, for which the EC50 in the data set with Trypanosoma brucei and with HepG2 was above 100 µM throughout. The Ki in data set [1] stood at 195 µM.

Regarding `COC(=O)[C@H](Cc1c[nH]c2ccccc12)N1CC(=O)N[C@H](C(=O)NCc2ccccc2)C1`, the EC50 in the data set on Trypanosoma brucei and with HepG2 was above 100 µM throughout. Also, the Ki in data set [1] amounted to 494 µM.

A word on the Kd: it is the equilibrium constant for the complex coming apart. With `CC(C)C[C@@H](C(N)=O)N1CCN(C(=O)[C@H](Cc2c[nH]c3ccccc23)N2CCN[C@@H](Cc3ccccc3)C2=O)[C@@H](Cc2ccccc2)C1=O`, the Kd in data set [3] stood at 2.9 µM.

Turning to `COC(=O)[C@H](Cc1c[nH]c2ccccc12)N1CC(=O)N[C@H](C(=O)NCc2cccc3ccccc23)C1`, the EC50 with Trypanosoma brucei stood at 10 µM; in the data set with HepG2, 33 µM. For the same compound, the selectivity ratio in data set [2] is 3.2. Moreover, the inhibitory constant (Ki) in data set [1] turned out to be 77 µM.

`COC(=O)[C@H](Cc1ccccc1)N1CC(=O)N[C@@H](Cc2c[nH]c3ccccc23)C1`: the EC50 in the data set with Trypanosoma brucei was found to be 13 µM; with HepG2, 56 µM. Moreover, in data set [2], the selectivity ratio amounted to 4.3. Further, the Ki in data set [1] was 73 µM.

On to `COC(=O)[C@H](Cc1c[nH]c2ccccc12)N1C[C@H](Cc2c[nH]c3ccccc23)NC(=O)C1=O`, for which the EC50 is 29 µM with Trypanosoma brucei and above 100 µM in the data set with HepG2. Also, the selectivity ratio in data set [2] was above 3.4. In addition, the Ki in data set [1] is 75 µM.

For the compound `CC(C)C[C@@H]1NCCN([C@@H](CC(C)C)C(=O)N2CCN([C@@H](CCC(N)=O)C(N)=O)C(=O)[C@@H]2C)C1=O`, the Kd in data set [4] amounted to 0.53 µM.

Take `COC(=O)[C@H](Cc1ccccc1)N1CCN[C@@H](Cc2c[nH]c3ccccc23)C1=O`: the values for the EC50 in the data set on Trypanosoma brucei and in the data set on HepG2 were 43 µM and above 100 µM, respectively. In data set [2], the selectivity ratio is above 2.3. For the same compound, in data set [1], the Ki is 265 µM.

As for `COC(=O)[C@H](Cc1c[nH]c2ccccc12)N1CCCN[C@@H](Cc2c[nH]c3ccccc23)C1=O`, the figures for the EC50 with Trypanosoma brucei and in the data set on HepG2 were 5 µM and 21 µM, respectively. In data set [2], the selectivity ratio was found to be 4.2. The Ki in data set [1] turned out to be 53 µM.

In the case of `O=C1CN(CCc2c[nH]c3ccccc23)C[C@H](Cc2c[nH]c3ccccc23)N1`, the EC50 is 7 µM with Trypanosoma brucei and 12 µM with HepG2. Besides, the selectivity ratio in data set [2] came out at 1.7. The Ki in data set [1] is 41 µM.

For the compound `NC(=O)[C@H](Cc1ccccc1)N1CC(=O)N[C@@H](Cc2c[nH]c3ccccc23)C1=O`, the EC50 in the data set with Trypanosoma brucei and in the data set with HepG2 was above 100 µM throughout. Besides, the Ki in data set [1] was above 1000 µM.

`CC(=O)OC[C@H](Cc1c[nH]c2ccccc12)N1CC(=O)N[C@@H](Cc2c[nH]c3ccccc23)C1`: the EC50 in the data set with Trypanosoma brucei was found to be 13 µM; with HepG2 it was 29 µM. The selectivity ratio in data set [2] stood at 1.8. Besides, the Ki in data set [1] worked out at 58 µM.

As for `O=C1CN([C@H](CO)Cc2c[nH]c3ccccc23)C[C@H](Cc2c[nH]c3ccccc23)N1`, the EC50 with Trypanosoma brucei is 14 µM; with HepG2, 24 µM. For the same compound, the selectivity ratio in data set [2] came to 1.7. The Ki in data set [1] came to 48 µM.

As for `COC(=O)[C@H](Cc1c[nH]c2ccccc12)N1CC(=O)N[C@@H](Cc2c[nH]c3ccccc23)C1`, the EC50 came to 5 µM in the data set on Trypanosoma brucei and 17 µM with HepG2. The selectivity ratio in data set [2] is 3.6. The Ki in data set [1] was determined as 27 µM.
